# Experimental data as given in ChEMBL document CHEMBL5038664, “Thieno[2,3-d]pyrimidine-Based Positive Allosteric Modulators of Human Mas-Related G Protein-Coupled Receptor X1 (MRGPRX1)” (J Med Chem, 2022).
# Calls of active or inactive are those of the source. The calls are words filed in the database; no cut-off is given here.
# Molecular target: T1, Mas-related G-protein coupled receptor member X1 (Homo sapiens, UniProt Q96LB2)
# Assay: Agonist activity at human MRGPRX1 expressed in HEK293 cells upto 100 uM in absence of BAM8-22 by Fluo-dye based FLIPR assay
# Type: functional, cell-based
# Conditions: dose microM <=100
# In short: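 Human MRGPRX1 stably expressed in HEK293 cells, 25,000 cells/well, 2 days. Loaded with 2 µM Fluo-4 AM and 1% Trypan Red in HBSS for 50 min at 37°C, then 10 min at room temperature. Serially diluted compound in HBSS added; FLIPR imaging 2 min, signal taken as maximum minus minimum fluorescence.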
# T1 sequence (Q96LB2 whole entry): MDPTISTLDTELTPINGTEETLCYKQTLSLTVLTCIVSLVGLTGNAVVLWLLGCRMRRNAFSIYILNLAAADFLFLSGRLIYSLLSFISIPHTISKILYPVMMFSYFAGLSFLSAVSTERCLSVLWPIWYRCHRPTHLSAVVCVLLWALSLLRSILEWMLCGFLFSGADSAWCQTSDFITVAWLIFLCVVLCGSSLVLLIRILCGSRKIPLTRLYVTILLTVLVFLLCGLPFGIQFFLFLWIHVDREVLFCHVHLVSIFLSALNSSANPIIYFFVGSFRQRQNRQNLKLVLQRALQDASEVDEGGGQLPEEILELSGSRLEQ
row,SMILES,Activity
1,CC(C)(C)c1sc2ncnc(Oc3ccccc3OC(F)(F)F)c2c1-c1ccc(Cl)c(Cl)c1,inactive

# Tested on: not listed separately
# Assay: Acute toxicity in mouse expressing MRGPRX1 at 100 mg/kg, po measured upto 1.5 hrs by rotarod test
# Type: organism-based
# Conditions: in vivo
# In short: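 Motor coordination was measured by rotarod in naïve humanized MRGPRX1 mice after 100 mg/kg po. Performance was compared with a vehicle-treated group and with pre-treatment values.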
row,SMILES,Activity
1,CC(C)(C)c1sc2ncnc(Oc3ccccc3OC(F)(F)F)c2c1-c1ccc(Cl)c(Cl)c1,Non-Toxic

# Tested on: not listed separately
# Assay: Tmax in CD1 mouse plasma at 100 mg/kg, po measured upto 6 hrs by LC-MS/MS analysis
# Type: ADME, organism-based
# Conditions: in vivo
# In short: (§1)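 Male CD-1 mice (25–30 g, n=3 per time point) dosed 100 mg/kg by oral gavage in 5% dimethylacetamide/10% Cremophor EL/10% Tween80/25% PEG400/50% water. Killed at 0.25–6 h; cardiac-puncture plasma, brain and spinal cord collected. Acetonitrile extraction with losartan internal standard, LC/MS/MS; calibration 0.01–10 nmol/mL, 1/x weighting. Tissue-to-plasma ratios by AUC.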
row,SMILES,Tmax [h]
1,CC(C)(C)c1sc2ncnc(Oc3ccccc3OC(F)(F)F)c2c1-c1ccc(Cl)c(Cl)c1,1

# Tested on: not listed separately
# Assay: Metabolic stability in human microsome assessed as compound remaining measured after 30 min in presence of NADPH regenerating system by LC-MS/MS analysis
# Type: ADME, Liver
# Conditions: microsomes, 0.5 h
row,SMILES,Stability [%]
1,CC(C)(C)c1cc2c(Oc3ccccc3F)ncnc2s1,75
2,CC(C)(C)c1sc2ncnc(Oc3ccccc3F)c2c1-c1ccc(F)cc1,> 95
3,CC(C)(C)c1sc2ncnc(Oc3ccccc3OC(F)(F)F)c2c1-c1ccc(Cl)c(Cl)c1,> 95
4,Fc1ccccc1Oc1ncnc2scc(C(F)(F)F)c12,40
5,Cc1sc2ncnc(Oc3ccccc3F)c2c1C,< 5
6,CC(C)(C)c1sc2ncnc(Oc3ccccc3OC(F)(F)F)c2c1-c1ccc(F)cc1,> 95

# Tested on: Mus musculus
# Assay: Analgesic activity in mouse model of sciatic nerve chronic constriction injury-induced neuropathic pain assessed as increase in ipsilateral paw withdrawal latency at 100 mg/kg, po measured at 1 and 2 hrs on day 12 post injury by Hargreaves test
# Type: functional, organism-based
# Conditions: time 12.0 day
# In short: (§2)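 Humanized MRGPRX1 mice, both sexes, 2–3 months old, 20–30 g, sciatic nerve CCI. Given 100 mg/kg orally (n=4–5/group, vehicle comparator). Heat withdrawal latency by Hargreaves test on days 12 and 26 post-CCI, compared with pre-drug and vehicle; two-way mixed-model ANOVA with Bonferroni test, mean + SD.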
row,SMILES,Activity
1,CC(C)(C)c1sc2ncnc(Oc3ccccc3OC(F)(F)F)c2c1-c1ccc(Cl)c(Cl)c1,Active

# Tested on: not listed separately
# Assay: Ratio of AUClast in CD1 mouse brain to plasma at 100 mg/kg, po measured upto 6 hrs by LC-MS/MS analysis
# Type: ADME, organism-based
# Conditions: not given
# In short: as §1
row,SMILES,Kp at 6 h
1,CC(C)(C)c1sc2ncnc(Oc3ccccc3OC(F)(F)F)c2c1-c1ccc(Cl)c(Cl)c1,2.2

# Tested on: not listed separately
# Assay: Acute toxicity in mouse expressing MRGPRX1 assessed as impaired exploratory activity at 100 mg/kg, po by open field test
# Type: organism-based
# Conditions: in vivo
# In short: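 Naïve humanized MRGPRX1 mice were dosed at 100 mg/kg po, with vehicle-treated mice as a parallel group. Exploratory performance in an open field test was compared with each animal's pre-drug values.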
row,SMILES,Activity
1,CC(C)(C)c1sc2ncnc(Oc3ccccc3OC(F)(F)F)c2c1-c1ccc(Cl)c(Cl)c1,Non-Toxic

# Molecular target: hERG (KCNH2) (Homo sapiens, UniProt Q12809)
# Assay: Inhibition of hERG at 10 uM relative to control
# Type: toxicity
# Conditions: not given
# Chain of hERG (KCNH2) (Q12809 whole entry): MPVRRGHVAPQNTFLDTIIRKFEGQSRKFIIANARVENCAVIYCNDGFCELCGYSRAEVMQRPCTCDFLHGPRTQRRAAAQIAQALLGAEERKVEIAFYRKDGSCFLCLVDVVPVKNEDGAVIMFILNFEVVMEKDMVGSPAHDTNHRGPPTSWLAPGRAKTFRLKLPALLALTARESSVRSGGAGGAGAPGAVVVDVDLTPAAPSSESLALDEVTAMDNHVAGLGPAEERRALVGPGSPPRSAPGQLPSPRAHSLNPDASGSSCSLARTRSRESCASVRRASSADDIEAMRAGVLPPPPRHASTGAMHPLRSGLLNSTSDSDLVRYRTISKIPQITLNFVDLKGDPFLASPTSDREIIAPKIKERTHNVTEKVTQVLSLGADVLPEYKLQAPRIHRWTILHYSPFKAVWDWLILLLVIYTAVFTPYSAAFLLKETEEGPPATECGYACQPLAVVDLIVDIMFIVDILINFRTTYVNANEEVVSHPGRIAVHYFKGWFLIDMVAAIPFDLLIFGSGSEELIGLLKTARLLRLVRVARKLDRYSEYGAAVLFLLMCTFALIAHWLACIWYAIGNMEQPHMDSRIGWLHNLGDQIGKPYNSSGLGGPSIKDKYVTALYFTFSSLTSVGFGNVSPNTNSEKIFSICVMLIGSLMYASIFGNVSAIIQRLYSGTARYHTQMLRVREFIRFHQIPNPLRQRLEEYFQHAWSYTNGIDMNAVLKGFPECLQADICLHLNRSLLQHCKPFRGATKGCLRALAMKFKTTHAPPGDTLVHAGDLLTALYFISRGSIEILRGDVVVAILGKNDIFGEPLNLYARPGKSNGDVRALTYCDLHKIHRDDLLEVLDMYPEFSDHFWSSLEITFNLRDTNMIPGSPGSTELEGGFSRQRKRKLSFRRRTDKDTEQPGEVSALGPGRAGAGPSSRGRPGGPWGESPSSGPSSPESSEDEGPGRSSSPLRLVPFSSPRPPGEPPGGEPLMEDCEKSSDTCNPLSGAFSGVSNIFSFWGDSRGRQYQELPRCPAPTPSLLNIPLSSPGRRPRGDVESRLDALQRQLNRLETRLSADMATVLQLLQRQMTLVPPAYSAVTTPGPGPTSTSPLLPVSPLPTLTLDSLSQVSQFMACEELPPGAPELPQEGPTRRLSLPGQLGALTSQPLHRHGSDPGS
row,SMILES,inhibition at 10 µM [%]
1,CC(C)(C)c1sc2ncnc(Oc3ccccc3OC(F)(F)F)c2c1-c1ccc(Cl)c(Cl)c1,50

# Tested on: not listed separately
# Assay: Metabolic stability in mouse microsome assessed as compound remaining measured after 60 min in presence of NADPH regenerating system by LC-MS/MS analysis
# Type: ADME, Liver
# Conditions: microsomes, 1 h
row,SMILES,Stability [%]
1,CC(C)(C)c1cc2c(Oc3ccccc3F)ncnc2s1,< 5
2,CC(C)(C)c1sc2ncnc(Oc3ccccc3F)c2c1-c1ccccc1,< 5
3,CC(C)(C)c1sc2ncnc(Oc3ccccc3F)c2c1-c1ccc(F)cc1,< 5
4,CC(C)(C)c1sc2ncnc(Oc3ccccc3OC(F)(F)F)c2c1-c1ccc(Cl)c(Cl)c1,25
5,Fc1ccccc1Oc1ncnc2scc(C(F)(F)F)c12,< 5
6,Cc1sc2ncnc(Oc3ccccc3F)c2c1C,< 5
7,CC(C)(C)c1sc2ncnc(Oc3ccccc3OC(F)(F)F)c2c1-c1ccc(F)cc1,5

# Tested on: Mus musculus
# Assay: Analgesic activity in mouse model of sciatic nerve chronic constriction injury-induced neuropathic pain assessed as increase in contralateral paw withdrawal latency at 100 mg/kg, po measured at 2 hrs post drug on day 26 post injury by Hargreaves test
# Type: functional, organism-based
# Conditions: not given
# In short: as §2
row,SMILES,Activity
1,CC(C)(C)c1sc2ncnc(Oc3ccccc3OC(F)(F)F)c2c1-c1ccc(Cl)c(Cl)c1,inactive

# Molecular target: T1, Mas-related G-protein coupled receptor member X1
# Assay: Positive allosteric modulator activity at human MRGPRX1 transfected in HEK293 cells in presence of BAM8-22 by Fulo4AM dye based FLIPR assay
# Type: cell-based
# Conditions: not given
row,SMILES,EC50 [nM]
1,Cc1sc2ncnc(Oc3cccc(F)c3)c2c1C,30000
2,CC(C)(C)c1cc2c(Oc3ccccc3F)ncnc2s1,320
3,Cc1cc2c(Oc3ccccc3F)ncnc2s1,1500
4,CC(C)(C)c1sc2ncnc(Oc3ccccc3F)c2c1-c1ccccc1,340
5,Cc1csc2ncnc(Oc3ccccc3F)c12,1700
6,Fc1ccccc1Oc1ncnc2scc(C(F)(F)F)c12,2100
7,Cc1sc2ncnc(Oc3ccccc3F)c2c1C,220
8,CC(C)(C)c1sc2ncnc(Oc3ccccc3OC(F)(F)F)c2c1-c1ccc(F)cc1,230

# Tested on: not listed separately
# Assay: Metabolic stability in mouse microsome assessed as compound remaining measured after 30 min in presence of NADPH regenerating system by LC-MS/MS analysis
# Type: ADME, Liver
# Conditions: microsomes, 0.5 h
row,SMILES,Stability [%]
1,CC(C)(C)c1cc2c(Oc3ccccc3F)ncnc2s1,< 5
2,CC(C)(C)c1sc2ncnc(Oc3ccccc3F)c2c1-c1ccccc1,14
3,CC(C)(C)c1sc2ncnc(Oc3ccccc3F)c2c1-c1ccc(F)cc1,7
4,CC(C)(C)c1sc2ncnc(Oc3ccccc3OC(F)(F)F)c2c1-c1ccc(Cl)c(Cl)c1,58
5,Fc1ccccc1Oc1ncnc2scc(C(F)(F)F)c12,< 5
6,Cc1sc2ncnc(Oc3ccccc3F)c2c1C,< 5
7,CC(C)(C)c1sc2ncnc(Oc3ccccc3OC(F)(F)F)c2c1-c1ccc(F)cc1,28

# Tested on: not listed separately
# Assay: Tmax in CD1 mouse spinal cord at 100 mg/kg, po measured upto 6 hrs by LC-MS/MS analysis
# Type: ADME, organism-based
# Conditions: in vivo
# In short: as §1
row,SMILES,Tmax [h]
1,CC(C)(C)c1sc2ncnc(Oc3ccccc3OC(F)(F)F)c2c1-c1ccc(Cl)c(Cl)c1,1

# Tested on: not listed separately
# Assay: Drug metabolism in human liver microsomes assessed as CYP450 mediated oxidation of parent compound measured after 60 mins by UPLC analysis
# Type: ADME, Microsome
# Conditions: 1 h
row,SMILES,Drug metabolism
1,Cc1sc2ncnc(Oc3ccccc3F)c2c1C,Metabolite_Detected

# Molecular target: T2, Mas-related G-protein coupled receptor member X2 (Homo sapiens) (UniProt Q96LB1)
# T2 sequence (whole entry): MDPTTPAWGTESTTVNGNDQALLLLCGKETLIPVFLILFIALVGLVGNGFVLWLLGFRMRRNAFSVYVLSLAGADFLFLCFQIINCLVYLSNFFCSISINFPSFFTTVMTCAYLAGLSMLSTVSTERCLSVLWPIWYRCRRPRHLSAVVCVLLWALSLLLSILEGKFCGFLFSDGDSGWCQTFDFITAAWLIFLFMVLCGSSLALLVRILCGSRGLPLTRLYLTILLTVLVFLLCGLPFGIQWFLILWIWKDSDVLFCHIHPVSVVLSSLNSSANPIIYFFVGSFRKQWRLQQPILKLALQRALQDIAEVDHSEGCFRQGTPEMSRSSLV
# Assay: Positive allosteric modulator activity at human MRGPRX2 transfected in HEK293 cells at 5 uM in presence of C48/80 by Fluo-4 AM-based FLIPR assay
# Type: cell-based
# Conditions: not given
# In short: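 MRGPRX2 stably expressed in HEK293 cells; compound tested with an EC20 level of the orthosteric agonist C48/80, calcium response detected with Fluo-4 AM.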
row,SMILES,Activity
1,CC(C)(C)c1sc2ncnc(Oc3ccccc3OC(F)(F)F)c2c1-c1ccc(Cl)c(Cl)c1,inactive

# Tested on: not listed separately
# Assay: Metabolic stability in human microsome assessed as compound remaining measured after 60 min in presence of NADPH regenerating system by LC-MS/MS analysis
# Type: ADME, Liver
# Conditions: microsomes, 1 h
row,SMILES,Stability [%]
1,CC(C)(C)c1cc2c(Oc3ccccc3F)ncnc2s1,61
2,CC(C)(C)c1sc2ncnc(Oc3ccccc3F)c2c1-c1ccccc1,78
3,CC(C)(C)c1sc2ncnc(Oc3ccccc3F)c2c1-c1ccc(F)cc1,88
4,CC(C)(C)c1sc2ncnc(Oc3ccccc3OC(F)(F)F)c2c1-c1ccc(Cl)c(Cl)c1,> 95
5,Fc1ccccc1Oc1ncnc2scc(C(F)(F)F)c12,< 5
6,Cc1sc2ncnc(Oc3ccccc3F)c2c1C,< 5
7,CC(C)(C)c1sc2ncnc(Oc3ccccc3OC(F)(F)F)c2c1-c1ccc(F)cc1,> 95

# Molecular target: T1, Mas-related G-protein coupled receptor member X1
# Assay: Positive allosteric modulator activity at human MRGPRX1 transfected in HEK293 cells assessed as maximal efficacy in presence of BAM8-22 by Fulo4AM dye based FLIPR assay relative to control
# Type: cell-based
# Conditions: filed as positive allosteric modulator
row,SMILES,Emax [%]
1,Cc1sc2ncnc(Oc3cccc(F)c3)c2c1C,55
2,CC(C)(C)c1cc2c(Oc3ccccc3F)ncnc2s1,105
3,Cc1cc2c(Oc3ccccc3F)ncnc2s1,90
4,CC(C)(C)c1sc2ncnc(Oc3ccccc3F)c2c1-c1ccccc1,95
5,CC(C)(C)c1sc2ncnc(Oc3ccccc3F)c2c1-c1ccc(F)cc1,145
6,CC(C)(C)c1sc2ncnc(Oc3ccccc3OC(F)(F)F)c2c1-c1ccc(Cl)c(Cl)c1,114
7,Cc1csc2ncnc(Oc3ccccc3F)c12,94
8,Fc1ccccc1Oc1ncnc2scc(C(F)(F)F)c12,94
9,Cc1sc2ncnc(Oc3ccccc3F)c2c1C,112
10,CC(C)(C)c1sc2ncnc(Oc3ccccc3OC(F)(F)F)c2c1-c1ccc(F)cc1,143

# Tested on: not listed separately
# Assay: Acute toxicity in mouse expressing MRGPRX1 assessed as itching by measuring spontaneous scratching bouts at 100 mg/kg, po measured upto 1 hr
# Type: organism-based
# Conditions: in vivo
# In short: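 Awake, free-moving humanized MRGPRX1 mice (human MRGPRX1 expressed in nociceptive DRG neurons in place of murine MrgprC11) were dosed orally at 100 mg/kg. Spontaneous behaviour was video-recorded for 0–1 h after dosing, and scratch bouts were counted and compared with vehicle-treated mice.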
row,SMILES,Activity
1,CC(C)(C)c1sc2ncnc(Oc3ccccc3OC(F)(F)F)c2c1-c1ccc(Cl)c(Cl)c1,Non-Toxic

# Tested on: Mus musculus
# Assay: Analgesic activity in mouse model of sciatic nerve chronic constriction injury-induced neuropathic pain assessed as increase in ipsilateral paw withdrawal latency at 100 mg/kg, po measured at 2 hrs post drug on day 26 post injury by Hargreaves test
# Type: functional, organism-based
# Conditions: not given
# In short: as §2
row,SMILES,Activity
1,CC(C)(C)c1sc2ncnc(Oc3ccccc3OC(F)(F)F)c2c1-c1ccc(Cl)c(Cl)c1,Active

# Tested on: not listed separately
# Assay: Ratio of AUClast in CD1 mouse spinal cord to plasma at 100 mg/kg, po measured upto 6 hrs by LC-MS/MS analysis
# Type: ADME, organism-based
# Conditions: not given
# In short: as §1
row,SMILES,Kp at 6 h
1,CC(C)(C)c1sc2ncnc(Oc3ccccc3OC(F)(F)F)c2c1-c1ccc(Cl)c(Cl)c1,12.7

# Tested on: not listed separately
# Assay: Tmax in CD1 mouse brain at 100 mg/kg, po measured upto 6 hrs by LC-MS/MS analysis
# Type: ADME, organism-based
# Conditions: in vivo
# In short: as §1
row,SMILES,Tmax [h]
1,CC(C)(C)c1sc2ncnc(Oc3ccccc3OC(F)(F)F)c2c1-c1ccc(Cl)c(Cl)c1,1

# Tested on: Mus musculus
# Assay: Analgesic activity in mouse model of sciatic nerve chronic constriction injury-induced neuropathic pain assessed as increase in contralateral paw withdrawal latency at 100 mg/kg, po measured at 1 and 2 hrs on day 12 post injury by Hargreaves test
# Type: functional, organism-based
# Conditions: time 12.0 day
# In short: as §2
row,SMILES,Activity
1,CC(C)(C)c1sc2ncnc(Oc3ccccc3OC(F)(F)F)c2c1-c1ccc(Cl)c(Cl)c1,inactive
